This is a sample that favours compounds with a hit; in the whole collection about 2.5% have one here.
SR-BI DiI inh: mouse SR-BI HDL lipid transfer inhibition; Q61009; ldlA[mSR-BI] CHO cells, DiI-HDL uptake fluorescence, 3 h; inhibition, % at 12.5 µM; hit rate 0.96% among 320,000; AID 488896;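 active means mean replicate inhibition of at least 70% and a set share of replicates each scoring 70 or more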;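 further: 0% = median of neutral control wells and 100% = median of positive control wells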
Target sequence (Q61009 whole entry, looked up): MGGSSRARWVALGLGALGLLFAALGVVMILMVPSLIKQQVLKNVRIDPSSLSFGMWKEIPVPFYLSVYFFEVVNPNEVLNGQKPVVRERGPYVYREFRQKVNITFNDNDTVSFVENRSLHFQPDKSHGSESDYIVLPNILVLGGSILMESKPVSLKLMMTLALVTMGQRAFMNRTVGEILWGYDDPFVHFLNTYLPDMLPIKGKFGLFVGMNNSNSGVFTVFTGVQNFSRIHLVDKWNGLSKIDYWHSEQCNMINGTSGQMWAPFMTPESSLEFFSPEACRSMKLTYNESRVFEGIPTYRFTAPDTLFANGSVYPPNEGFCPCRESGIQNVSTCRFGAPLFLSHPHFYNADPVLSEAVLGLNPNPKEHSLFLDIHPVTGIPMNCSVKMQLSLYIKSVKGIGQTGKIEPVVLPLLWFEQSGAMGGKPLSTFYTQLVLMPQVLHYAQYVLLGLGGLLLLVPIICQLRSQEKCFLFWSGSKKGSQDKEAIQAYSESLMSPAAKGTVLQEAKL
Vif inh: blocks HIV Vif function | HEK293T cells, Vif self-association by quenched fluorescence, imaging, 24 h | inhibition, % at 7.49 µM | hit rate 0.35% among 340,000 | AID 602346; in the data active means inhibition above about 50%, passing the limit was not always enough
H9c2 TAG inh: inhibitors of triacylglycerol accumulation | H9c2 cells, Nile Red lipid (TAG) fluorescence; cells loaded with 200 µM oleic acid | AID 651582 | hit rate 0.66% among 230,000 | inhibition, % at 12.5 µM;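 active means pattern-corrected inhibition of lipid staining of at least 50% with the nuclear-stain viability signal not falling by more than 50%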;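 further: 0% = DMSO wells and 100% = triacsin C control wells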
SMARCA2 activ: activators of SMARCA2 function; activation, % at 9.1 µM; hit rate 1% among 370,000; MG213 cells, MMTV-luciferase reporter, dexamethasone, overnight; in the data active means activation above about 7.8%;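 further: 0% = vehicle wells and 100% = reference activator wells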
SR-BI uptake up: enhances SR-BI lipid uptake from DiI-HDL. CHO ldlA[mSR-BI] cells, DiI-HDL uptake fluorescence, 3 h; 100 = double the neutral-control signal. activation, % at 12.5 µM. hit rate 0.096% among 320,000;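 active means mean replicate activation of at least 60% and every replicate at or above 60%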;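 further: 0% = median plate neutral-control signal and 100% = twice that signal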
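material = CHO ldlA[mSR-BI] cells | medium = Ham's F12 with 0.5% BSA, HEPES 25 mM, pH 7.4 | reagent = fluorescent DiI-HDL, 10 µg/mL final | compound dosing = single-point compound dose | incubation = 3 h, 37 °C | measured by = bottom-read fluorescence, 550/595 nm | measure = HDL uptake via cellular fluorescence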
SMARCA2 conf: confirmation of SMARCA2 (BRM) function activators; shares compounds with SMARCA2 activ; hit rate 30% among 3,500; activation, % at 9.1 µM; MG213 cells, MMTV-luciferase with dexamethasone, luminescence, overnight; MG213 cells expressing E1A, Rb sequestered; DMSO wells 0%, reference activator 100%;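 active means activation above its plate's cutoff, the mean activation of tested wells plus 3 SD, cut at about 7.9% in these data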
VP16 Luc act: activates GAL4-VP16 luciferase, flagging SMARCA2 activator hits | shares compounds with SMARCA2 activ | HEK293 GAL4-VP16 pG5luc reporter, luciferase luminescence; scaled: DMSO wells 0%, SAHA wells 100% | activation, % at 9.1 µM | hit rate 41% among 3,500 | AID 686939;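 active means activation above the solvent-only control well mean plus 3 SD, averaged across control plates, cut at about 5.2% in these data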
* = called active by the depositor; · = not tested or not shown.

SMILES	SR-BI DiI inh	Vif inh	H9c2 TAG inh	SMARCA2 activ	SR-BI uptake up	SMARCA2 conf	VP16 Luc act
Cc1ccc(OCc2nnc(SCC(=O)Nc3ccccc3-c3ccccc3)n2Cc2ccco2)cc1	·	·	·	-3.2	·	·	·
O=C(Nc1ccccc1)Nc1cc([N+](=O)[O-])ccc1F	-14.2	-9.3	·	-2.9	14.2	·	·
Cc1ccc(NC(=S)N(CCCN2CCCC(C)C2)Cc2ccco2)cc1C (stereo not given)	-10.5	2.7	-4.2	9.2*	10.5	-0.7	0.8
COc1ccc(-c2cc(C(=O)Nc3cccc(Cl)c3)no2)cc1	5.2	7.3	·	5.5	-5.2	·	·
Cc1cc(NC(=O)CN(C)CCOc2ccccc2)ccc1Br	-12.2	8.7	-6.3	8.4*	12.2	0.1	2.2
CCOC(=O)N(C)[C@H]1C[C@H]2c3[nH]c4c(-c5ccccc5)cccc4c3CCN2C(=O)[C@H]1[C@H](C)O	·	·	·	-1.8	·	·	·
Cc1ccc(-c2nc3ccccn3c2NCc2ccc3c(c2)OCO3)cc1	19.0	-4.5	-8.4	10.5*	-19.0	8.2*	4.7
Cc1ncc(N=Nc2ccccc2Cl)c(-c2ccccc2)n1	13.6	-3.9	18.5	1.1	-13.6	·	·
O=C(O)c1ccc(Nc2nc(-c3ccc([N+](=O)[O-])cc3)nc3ccccc23)cc1	13.9	·	·	0.4	-13.9	·	·
CCc1ccc(OCCCC(=O)Nc2ccc(S(=O)(=O)Nc3cc(C)nc(C)n3)cc2)cc1	·	7.4	·	-3.9	·	·	·
Cc1cccc(CNc2ncnc3ccc(-c4ccoc4)cc23)c1	-1.1	-3.8	7.3	-2.8	1.1	·	·
CN1CCC[C@H]1CCNc1ccc2c(=O)c3ccccc3n(C)c2c1	17.0	·	20.1	26.9*	-17.0	53.1*	8.6*
c1ccc(N=Nc2ccc3cccccc2-3)cc1	29.6	0.2	96.3*	9.6*	-29.6	13.7*	13.2*
O=C(NN=C1C2CC3CC1CC(Cl)(C3)C2)c1cccs1	-0.7	18.6	-4.5	7.5	0.7	·	·
O=C(CCc1ccccc1)Nc1ccccc1[N+](=O)[O-]	-6.4	-23.3	·	8.2*	6.4	14.7*	5.3*
Cc1cc(-c2sccc2Br)nc(-n2cccc2)n1	14.5	-10.3	5.5	-2.3	-14.5	·	·
CCc1ccc(C(=O)Cn2ncc(Cl)c(Cl)c2=O)cc1	-9.8	-17.4	14.2	16.9*	9.8	-15.9	4.1
CCC(=O)NC(c1ccccc1)c1nc2ccccc2[nH]1 (stereo not given)	-5.9	-11.0	-4.6	8.5*	5.9	2.9	2.4
C#CCN(Cc1cccc(F)c1)C(=O)c1nnc2c3ccccc3n(S(=O)(=O)c3ccc(C)cc3)c2n1	·	·	·	0.6	·	·	·
Cc1cccc(-c2noc(CSc3ccccc3)n2)c1	4.8	-0.8	-20.6	2.7	-4.8	·	·
O=C(N/N=C/C=C/c1ccco1)c1cnccn1	-2.1	-1.1	1.2	-1.6	2.1	·	·
O=C1C=C(c2cccs2)C[C@H](c2ccccc2)[C@H]1n1nnc([N+](=O)[O-])n1	2.8	-5.5	·	8.3*	-2.8	8.3*	1.6
COC(=O)c1cc(NCc2c(F)cccc2Cl)ccc1N1CCOCC1	19.9	-18.8	·	-3.5	-19.9	·	·
CCCCCCN1CCS(=O)(=O)N(Cc2ccc(OC)cc2)C(C(=O)OC)C1 (stereo not given)	·	·	·	-2.1	·	·	·
COc1cc(C=O)ccc1OCc1ccccc1Br	14.3	·	·	14.8*	-14.3	6.7	8.0*
SMILES	SR-BI DiI inh	Vif inh	H9c2 TAG inh	SMARCA2 activ	SR-BI uptake up	SMARCA2 conf	VP16 Luc act
Cc1ccc2[nH]c(=O)c3cc(C(=O)N(C)Cc4ccco4)sc3c2c1	54.3	-9.6	-1.2	8.4*	-54.3	13.4*	-1.2
c1ccc2sc(N3CCCCC3)nc2c1	-11.5	24.2	-1.3	1.8	11.5	·	·
C=CCN(C(=O)c1csnn1)C(C(=O)NCc1ccc(F)cc1)c1sccc1C (stereo not given)	-10.0	12.5	·	8.0*	10.1	-3.0	-1.6
N#CCCN1CCC(N)=NC1=NC#N	·	·	·	-2.0	·	·	·
c1ccc(-c2cc(N3CCCCC3)ncn2)cc1	8.9	3.2	14.4	8.2*	-8.9	8.5*	8.6*
C=CCN1[C@@H](C)[C@H](c2ccccc2)Oc2cccc(N3CCCC(C)C3)c2S1(=O)=O (stereo not given in full)	·	·	·	2.1	·	·	·
COC(=O)[C@]12C[C@H](CC(=O)NCC34CC5CC(CC(C5)C3)C4)C(=O)N(Cc3ccc(Cl)cc3Cl)C1=C[C@H](C1CCCC1)O[C@@H]2C	·	·	·	7.6	·	·	·
CC(C)n1c(/C=C/[C@@H](O)C[C@@H](O)CC(=O)O)c(-c2ccc(F)cc2)c2ccccc21	7.2	-2.6	-5.5	12.3*	-7.2	24.8*	3.3
Cc1cc(-c2ccc(Br)s2)nc(-n2cccc2)n1	24.0	-2.6	5.2	11.8*	-24.0	-5.0	3.5
COc1cccc(NC(=O)c2cccc(C(=O)Nc3cccc(OC)c3)c2)c1	-7.5	-0.1	·	-1.8	7.5	·	·
O=C(Nc1cccc(-c2ccc(N3CCOCC3)nn2)c1)c1cccc(Cl)c1	·	0.0	28.1	9.4*	·	5.3	7.0*
O=C(Nc1ccc(OC(F)(F)F)cc1)c1cnccn1	5.5	6.2	-15.7	8.1*	-5.5	9.4*	11.1*
CC1(C)CC2(C)OC(=N)C1(C#N)C2(C#N)C#N (stereo not given)	2.8	-3.8	27.9	-4.3	-2.8	·	·
Cn1c(=N)n(CC(=O)c2ccc(Br)s2)c2ccccc21	7.5	7.3	36.8	4.6	-7.5	·	·
Cc1[nH]c2ccccc2c1CC(=O)Nc1ccc(N(C)c2cccnc2)c(-c2ccc(F)c(F)c2)c1	·	·	·	-4.1	·	·	·
O=C(Nc1nnc(C(F)(F)F)s1)c1cccnc1	-22.1	-6.1	·	9.0*	22.1	3.0	9.3*
CC(=O)c1cccc(NS(=O)(=O)c2ccc(N/C=C\C(=O)c3ccc(C)cc3)cc2)c1	42.3	-10.0	-1.5	2.5	-42.3	·	·
COc1cccc(NC(=O)c2nn(C)cc2Br)c1	·	-5.8	6.7	8.0*	·	4.0	3.0
O=C(CCc1c[nH]c2ccccc12)N1CCCCCCC1	-1.6	0.5	-10.4	0.4	1.6	·	·
COc1cc2c(cc1OC)C(C(=O)O)C(c1ccc3c(c1)OCO3)N(C)C2=O (stereo not given)	·	·	·	1.9	·	·	·
O=C(c1cc(COc2ccc(F)cc2Cl)on1)N1CC2C[C@@H]3CC1C[C@H](C2)C3	-3.5	5.7	·	5.4	3.5	·	·
C(=C\c1nc(-c2ccncc2)no1)/c1ccccc1	-12.5	-1.6	1.8	8.1*	12.5	8.1*	5.3*
Cc1cccc(NC(=O)/C=C/c2cccs2)n1	5.6	-6.8	·	11.6*	-5.6	8.2*	7.9*
COc1cc(/C=N/O)ccc1OCc1ccc(Cl)cc1	·	·	·	16.7*	·	12.4*	8.7*
CCN(CC)CCNC(CC(=O)Nc1ccc(Cl)cc1Cl)C(=O)O (stereo not given)	-34.9	-1.5	6.9	0.0	34.9	·	·
NS(=O)(=O)c1ccc(N=Nc2ccc(O)c3ncccc23)cc1	16.6	2.4	·	-2.9	-16.6	·	·
